The list is not random: actives were taken first. Their share in the collection is about 3.3%.
NRP1-CendR mod: modulators of CendR peptide binding to NRP-1, primary screen, biochemical, fluorescence polarization, uHTS. FAM-RPARPAR peptide binding to NRP-1. inhibition, % at 25 µM. 360,000 tested, 0.85% active;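 active = inhibition or corrected inhibition above about 18%, plus a signal ratio from 0.5 to 1.5, limit read from the data, passing the limit was not always enough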
SENP8 block-1: human SENP8 protease inhibitors, primary screen, biochemical, fluorescence, Nedd8 protein substrate, uHTS; recombinant SENP8; inhibition, % at 20 µM; 360,000 tested, 0.64% active; AID 602440, 2012; in the data active = inhibition mostly above about 40%, no sharp cut-off; inactive = mostly below about 27%
Target sequence (Q96LD8 whole entry, looked up): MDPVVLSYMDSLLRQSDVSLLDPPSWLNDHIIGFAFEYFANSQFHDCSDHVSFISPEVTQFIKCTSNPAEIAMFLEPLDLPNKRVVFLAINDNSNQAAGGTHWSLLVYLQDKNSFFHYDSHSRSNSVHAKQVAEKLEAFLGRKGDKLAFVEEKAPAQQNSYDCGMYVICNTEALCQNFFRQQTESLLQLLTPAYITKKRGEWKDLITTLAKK
SENP7 block: SENP7 protease inhibitors, primary screen, biochemical, luminescence, uHTS. recombinant SENP7, Z-RLRGG-aminoluciferin luminescence, 40 min. inhibition, % at 5 µM. 330,000 tested, 1.5% active;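 active = inhibition above about 50% at the single test dose, limit read from the data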
SENP8 block-2: SENP8 protease inhibitors, primary screen, biochemical, luminescence | Sentrin-specific protease 8 (Homo sapiens), Q96LD8 | 330,000 tested, 1.2% active | purified SENP8, Z-RLRGG-aminoluciferin cleavage | AID 2540, 2010 | inhibition, % at 10 µM; in the data active = inhibition above about 50%
SENP1 inh: human SENP1 catalytic domain inhibitors, primary screen, biochemical, FRET, uHTS; Sentrin-specific protease 1 (Homo sapiens), Q9P0U3; recombinant SENP1 catalytic domain, CyPet-SUMO1-YPet FRET cleavage; inhibition, % at 10 µM; 360,000 tested, 0.21% active;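 active = inhibition at least 30% at 10 µM, raw YFP signal under a set limit, fluorescence ratio 0.5 to 1.5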
Target sequence (Q9P0U3 419-644 limits assumed): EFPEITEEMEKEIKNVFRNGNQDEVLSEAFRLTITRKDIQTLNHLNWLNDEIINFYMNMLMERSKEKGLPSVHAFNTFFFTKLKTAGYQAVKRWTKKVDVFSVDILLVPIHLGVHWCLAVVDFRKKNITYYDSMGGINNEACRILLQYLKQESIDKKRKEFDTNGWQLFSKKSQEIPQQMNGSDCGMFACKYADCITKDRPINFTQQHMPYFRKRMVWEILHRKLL
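Test system: hSENP1 catalytic domain, recombinant; Amount: 20 pM final SENP1 enzyme; Medium: Tris pH 8 buffer plus EDTA, NaCl, BME, BSA, NP40, catalase; Schedule: 50 min enzyme reaction, room temperature, light-protected; Technique: FRET fluorescence in CFP and YFP emission channels; Controls: no-enzyme wells low, DMSO-plus-enzyme wells high control.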
SENP6 inh: SENP6 protease inhibitors, primary screen, biochemical, luminescence, uHTS; 330,000 tested, 1.8% active; Recombinant SENP6 catalytic domain, aminoluciferin luminescence; Sentrin-specific protease 6 (Homo sapiens), Q9GZR1; inhibition, % at 10 µM;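 active = inhibition above about 50% at the single tested dose, limit read from the data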
SENP8 conf: SENP8 protease inhibitors, retest, confirmation, biochemical, luminescence, single concentration; shares compounds with SENP7 block; inhibition, % at 12.5 µM; 6,200 tested, 40% active; Recombinant SENP8, Z-RLRGG-aminoluciferin luminescence, 60 min;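 active = mean inhibition across replicates above about 50%, limit read from the data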
SENP6 conf: SENP6 protease inhibitors, confirmation, biochemical, luminescence, single concentration; shares compounds with SENP7 block; inhibition, % at 12.5 µM; 6,200 tested, 58% active; AID 488915, 2010; recombinant SENP6, Z-RLRGG-aminoluciferin luminescence
SENP7 conf: SENP7 protease inhibitors, retest, confirmation, biochemical, luminescence, single concentration; shares compounds with SENP7 block; recombinant SENP7, Z-RLRGG-aminoluciferin luminescence, 40 min; inhibition, % at 12.5 µM; 6,200 tested, 69% active; AID 488917, 2010
Casp3 select: caspase-3 protease inhibitors, confirmation, selectivity assay for SENP inhibitor project, biochemical, single concentration; AID 488918, 2010; 6,200 tested, 60% active; purified caspase-3, Z-DEVD-aminoluciferin luminescence, 60 min; shares compounds with SENP7 block; inhibition, % at 12.5 µM;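 active = mean inhibition above about 50%, limit read from the data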
Target sequence (P42574 28-227 limits assumed): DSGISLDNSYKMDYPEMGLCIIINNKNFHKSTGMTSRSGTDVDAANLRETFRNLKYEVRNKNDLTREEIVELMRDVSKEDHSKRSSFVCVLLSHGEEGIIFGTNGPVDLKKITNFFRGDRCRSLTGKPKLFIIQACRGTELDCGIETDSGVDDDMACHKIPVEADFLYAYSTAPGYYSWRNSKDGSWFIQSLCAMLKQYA
SENP luc ctr: interferes with luciferase luminescence in SENP counter-screen; shares compounds with SENP7 block; Pre-incubated SENP8/Z-RLRGG-aminoluciferin, luciferase luminescence interference; inhibition, % at 12.5 µM; 6,200 tested, 39% active;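 active = mean inhibition above about 50% when retested at one dose, limit read from the data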
Numbers stand for hits.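 The calls were made as follows, unless noted: active = mean inhibition above about 50% in the one-dose retest (limit read from the data); inactive = the rest.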

Results for Brc1ccc(-c2nc(-c3ccccc3)no2)o1 ?
NRP1-CendR mod: inactive; SENP8 block-1: inactive; SENP7 block: 92; SENP8 block-2: 85; SENP1 inh: inactive; SENP6 inh: 90; SENP8 conf: inactive; SENP6 conf: 87; SENP7 conf: 99; Casp3 select: 70; SENP luc ctr: inactive

How did CCc1cc2cc(C(=O)Nc3ccccc3F)sc2s1 do in these assays?
NRP1-CendR mod: inactive; SENP8 block-1: inactive; SENP7 block: 92; SENP8 block-2: inactive; SENP1 inh: inactive; SENP6 inh: 50; SENP8 conf: inactive; SENP6 conf: 58; SENP7 conf: 98; Casp3 select: 80; SENP luc ctr: inactive

Results for O=C1NC[C@@H](CCCCN2C[C@H](Cc3ccc(O)cc3)N(CCC3CCCCC3)C(=O)C2=O)N(Cc2ccccc2)C1=O ?
NRP1-CendR mod: inactive; SENP8 block-1: inactive; SENP1 inh: inactive

What do the screens show for `Nc1c(C(=O)CSc2nnc(Cc3ccccc3)o2)c(=O)[nH]c(=O)n1C1CC1`?
NRP1-CendR mod: inactive; SENP8 block-1: inactive; SENP7 block: inactive; SENP8 block-2: inactive; SENP1 inh: inactive; SENP6 inh: inactive

What do the screens show for `COC(=O)C[C@@H]1CC[C@@H](NS(=O)(=O)c2cccc(OC)c2)[C@@H](CO)O1`?
NRP1-CendR mod: inactive; SENP8 block-1: inactive; SENP1 inh: inactive

What do the screens show for `O=C(O)c1ccc(N=NN2CCCCC2)cc1`?
NRP1-CendR mod: inactive; SENP8 block-1: inactive; SENP7 block: inactive; SENP8 block-2: inactive; SENP1 inh: inactive; SENP6 inh: 68; SENP8 conf: 54; SENP6 conf: inactive; SENP7 conf: 85; Casp3 select: 57; SENP luc ctr: 66

Results for O=C(C1CCCCC1)N1C[C@@H](O)[C@H](n2cc(C3CC3)nn2)C[C@@H]1c1ccccc1 ?
NRP1-CendR mod: inactive; SENP8 block-1: inactive; SENP1 inh: inactive

Results for c1cncc(Nc2nc(-c3cccs3)cs2)c1 ?
NRP1-CendR mod: inactive; SENP8 block-1: inactive; SENP7 block: inactive; SENP8 block-2: inactive; SENP1 inh: inactive; SENP6 inh: inactive

Results for COc1ccc(-c2nsc3c(N4CCCC4)ncnc23)cc1 ?
NRP1-CendR mod: inactive; SENP8 block-1: inactive; SENP7 block: 74.3; SENP8 block-2: inactive; SENP1 inh: inactive; SENP6 inh: 51.6; SENP8 conf: inactive; SENP6 conf: inactive; SENP7 conf: 51.2; Casp3 select: 57.7; SENP luc ctr: inactive

How did COc1ccccc1/C=C/c1ccc2cccc(O)c2n1 do in these assays?
NRP1-CendR mod: inactive; SENP8 block-1: inactive; SENP7 block: inactive; SENP8 block-2: 50.7; SENP1 inh: inactive; SENP6 inh: 80.7; SENP8 conf: inactive; SENP6 conf: 72.2; SENP7 conf: 91.6; Casp3 select: 56.6; SENP luc ctr: inactive

Results for OCc1ccccc1-c1cnc2sc(NCc3ccc(F)cc3)nn12 ?
NRP1-CendR mod: inactive; SENP8 block-1: inactive; SENP1 inh: inactive

What do the screens show for `Cc1cc2c(cc1C)CN(c1ccccc1)C2`?
NRP1-CendR mod: inactive; SENP8 block-1: inactive; SENP7 block: inactive; SENP8 block-2: 57; SENP1 inh: inactive; SENP6 inh: 59; SENP8 conf: 51; SENP6 conf: inactive; SENP7 conf: 79; Casp3 select: 79; SENP luc ctr: 70

What do the screens show for `CC(OC(=O)c1ccc([N+](=O)[O-])s1)C(=O)NC1CCCCC1C` (configuration not stated)?
NRP1-CendR mod: inactive; SENP8 block-1: inactive; SENP7 block: inactive; SENP8 block-2: 55; SENP1 inh: inactive; SENP6 inh: inactive; SENP8 conf: inactive; SENP6 conf: inactive; SENP7 conf: inactive; Casp3 select: inactive; SENP luc ctr: inactive

What do the screens show for `O=C(CSc1nc2ccccc2[nH]1)c1ccccc1F`?
NRP1-CendR mod: inactive; SENP8 block-1: inactive; SENP7 block: inactive; SENP8 block-2: inactive; SENP1 inh: inactive; SENP6 inh: 57; SENP8 conf: 51; SENP6 conf: inactive; SENP7 conf: 81; Casp3 select: 63; SENP luc ctr: 62

Results for O=C(Nc1ccc(F)cc1)C(c1cccc(F)c1)N1CCN(c2ccncc2)CC1 (configuration not stated) ?
NRP1-CendR mod: inactive; SENP8 block-1: inactive; SENP1 inh: inactive

How did CN(c1ccc(C(=O)NCCc2ccccc2)cc1)S(C)(=O)=O do in these assays?
NRP1-CendR mod: inactive; SENP8 block-1: inactive; SENP7 block: 55; SENP8 block-2: inactive; SENP1 inh: inactive; SENP6 inh: inactive; SENP8 conf: inactive; SENP6 conf: inactive; SENP7 conf: 56; Casp3 select: 69; SENP luc ctr: inactive

How did Cc1nc(NC(=O)c2ccccc2)sc1-c1csc(NCCc2ccccc2)n1 do in these assays?
NRP1-CendR mod: inactive; SENP8 block-1: inactive; SENP7 block: 57; SENP8 block-2: inactive; SENP1 inh: inactive; SENP6 inh: 63; SENP8 conf: inactive; SENP6 conf: inactive; SENP7 conf: inactive; Casp3 select: inactive; SENP luc ctr: inactive

What do the screens show for `N#Cc1ccc(Cl)cc1NC(=O)CN1C(=O)C(=O)N(CCC2=CCCCC2)C1=O`?
NRP1-CendR mod: inactive; SENP8 block-1: inactive; SENP1 inh: inactive
